From ChEMBL document CHEMBL1275331, “Discovery of a novel 5-HT(3) antagonist/5-HT(1A) agonist 3-amino-5,6,7,8-tetrahydro-2-{4-[4-(quinolin-2-yl)piperazin-1-yl]butyl}quinazolin-4(3H)-one (TZB-30878) as an orally bioavailable agent for irritable bowel syndrome” (J Med Chem, 2010) come the findings set out here.

Series [1] deals with T1, 5-hydroxytryptamine receptor 3A (Homo sapiens, UniProt P46098).
T1 sequence (P46098 whole entry): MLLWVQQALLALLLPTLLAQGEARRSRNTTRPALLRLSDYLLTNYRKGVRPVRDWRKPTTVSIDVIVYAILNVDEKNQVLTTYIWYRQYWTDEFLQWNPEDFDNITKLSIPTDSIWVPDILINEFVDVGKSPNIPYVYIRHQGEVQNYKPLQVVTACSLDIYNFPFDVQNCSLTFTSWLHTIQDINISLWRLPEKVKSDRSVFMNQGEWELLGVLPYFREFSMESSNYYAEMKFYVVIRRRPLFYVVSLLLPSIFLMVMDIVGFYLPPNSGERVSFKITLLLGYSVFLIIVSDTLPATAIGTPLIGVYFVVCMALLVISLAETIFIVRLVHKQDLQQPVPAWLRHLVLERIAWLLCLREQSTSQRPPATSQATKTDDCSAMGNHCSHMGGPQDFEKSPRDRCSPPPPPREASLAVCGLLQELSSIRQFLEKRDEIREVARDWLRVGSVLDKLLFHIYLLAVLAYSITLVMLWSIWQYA
The series can be described thus: Displacement of [3H]BRL-43694 from human 5HT3 receptor expressed in HEK293 cells by liquid scintillation counting. It counts as cell-based. The gist of the method:
(§1)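 HEK-293 membranes expressing human 5-HT3 were incubated with 0.5 nmol/L [3H]BRL-43694 (final) for 60 min at 25 °C. Buffer: 50 mM Tris-HCl, 5 mM MgCl2, 1 mM EDTA, pH 7.5. Compound came from 270 μmol/L DMSO stock, diluted in buffer. Filtration was through GF/B presoaked in 0.5% polyethyleneimine, with two cold Tris washes. Run in duplicate or triplicate; percent inhibition calculated.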

A short description of series [2]: Ratio of drug level in brain to blood in Sprague-Dawley rat at 3 mg/kg, po after 4 hrs. Type of series: ADME, organism-based. Details: dose 3 mg/kg, route oral. Summed up: (§2)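 Rats dosed 3 mg/kg orally; total compound levels measured in brain and blood at 2, 4 and 8 h, brain/blood ratio derived. Mean ± SD of three rats.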
The nature of series [3]: Ratio of drug level in brain to blood in Sprague-Dawley rat at 3 mg/kg, po after 8 hrs. It counts as ADME, organism-based. Details: dose 3 mg/kg, route oral. Summed up: as §2
The nature of series [4]: Drug level in Sprague-Dawley rat blood at 3 mg/kg, po after 4 hrs by HPLC analysis. It counts as ADME, organism-based. Details: dose 3 mg/kg, route oral. The settings on record: whole blood, read-out: Drug uptake. The gist of the method:
(§3)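 Total compound concentration was measured in brain and blood at 2, 4 and 8 h after a single oral 3 mg/kg dose. Brain/blood ratio was also derived. Values are mean ± SD of three rats.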

The nature of series [5]: Ratio of drug level in brain to blood in Sprague-Dawley rat at 3 mg/kg, po after 2 hrs. It counts as ADME, organism-based. Details: dose 3 mg/kg, route oral. The gist of the method:
as §2

A short description of series [6]: Drug level in Sprague-Dawley rat brain at 3 mg/kg, po after 4 hrs by HPLC analysis. The settings on record: read-out: Drug uptake. Details: dose 3 mg/kg, route oral. Type of series: ADME, organism-based. Summed up: as §3
A short description of series [7]: Drug level in Sprague-Dawley rat brain at 3 mg/kg, po after 8 hrs by HPLC analysis. Type of series: ADME, organism-based. Details: dose 3 mg/kg, route oral. The settings on record: read-out: Drug uptake. The gist of the method: as §3
Series [8] can be described thus: Drug level in Sprague-Dawley rat brain at 3 mg/kg, po after 2 hrs by HPLC analysis. The settings on record: read-out: Drug uptake. It counts as ADME, organism-based. Details: dose 3 mg/kg, route oral. Summed up:
as §3

Series [9] can be described thus: Drug level in Sprague-Dawley rat blood at 3 mg/kg, po after 2 hrs by HPLC analysis. Details: dose 3 mg/kg, route oral. The settings on record: whole blood, read-out: Drug uptake. It counts as ADME, organism-based. The gist of the method:
as §3

Series [10] deals with T2, 5-hydroxytryptamine receptor 1A (Homo sapiens, UniProt P08908).
T2 sequence (P08908 whole entry): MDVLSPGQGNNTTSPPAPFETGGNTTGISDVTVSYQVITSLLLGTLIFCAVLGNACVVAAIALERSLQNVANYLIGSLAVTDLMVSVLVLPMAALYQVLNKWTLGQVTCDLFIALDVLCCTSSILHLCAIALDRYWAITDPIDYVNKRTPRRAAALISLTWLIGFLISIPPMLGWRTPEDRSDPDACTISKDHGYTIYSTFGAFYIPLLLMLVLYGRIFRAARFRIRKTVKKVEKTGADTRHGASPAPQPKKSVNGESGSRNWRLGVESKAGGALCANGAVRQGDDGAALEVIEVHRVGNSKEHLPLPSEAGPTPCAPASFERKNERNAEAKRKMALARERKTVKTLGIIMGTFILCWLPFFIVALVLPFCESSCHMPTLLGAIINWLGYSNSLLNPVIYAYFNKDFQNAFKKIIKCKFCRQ
The series can be described thus: Displacement of [3H]8-OH-DPAT from human 5HT1A receptor expressed in CHO cells by liquid scintillation counting. Type of series: cell-based. The gist of the method: (§4)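 CHO-cell membranes with human 5-HT1A were incubated with 0.25 nmol/L [3H]8-OH-DPAT (final) for 60 min at 27 °C. Buffer: 50 mM Tris-HCl, 10 mM MgSO4, 0.5 mM EDTA, 0.1% ascorbic acid, pH 7.4. Compound came from 270 μmol/L DMSO stock, diluted in buffer. Filtration was through GF/C presoaked in 0.3% polyethyleneimine, with two cold Tris washes. Run in duplicate or triplicate; percent inhibition of binding calculated.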

Series [11] can be described thus: Drug level in Sprague-Dawley rat blood at 3 mg/kg, po after 8 hrs by HPLC analysis. Type of series: ADME, organism-based. Details: dose 3 mg/kg, route oral. The settings on record: whole blood, read-out: Drug uptake. The gist of the method:
as §3

Series [12] deals with T3, 5-hydroxytryptamine receptor 3A (Homo sapiens) (UniProt P46098).
T3 sequence (whole entry): T1 sequence (P46098 whole entry)
Description: Displacement of [3H]BRL-43694 from human 5HT3 receptor expressed in HEK293 cells at 100 nM by liquid scintillation counting. Type of series: cell-based. The gist of the method:
as §1

Series [13] has as its target T4, 5-hydroxytryptamine receptor 1A (Homo sapiens) (UniProt P08908).
T4 sequence (whole entry): T2 sequence (P08908 whole entry)
The series can be described thus: Displacement of [3H]8-OH-DPAT from human 5HT1A receptor expressed in CHO cells at 100 nM by liquid scintillation counting. Type of series: cell-based. Summed up:
as §4

The target in series [14] is T3, 5-hydroxytryptamine receptor 3A (Homo sapiens). Description: Displacement of [3H]BRL-43694 from human 5HT3 receptor expressed in HEK293 cells at 1000 nM by liquid scintillation counting. It counts as cell-based. Summed up: as §1
In series [15] the target is T4, 5-hydroxytryptamine receptor 1A (Homo sapiens). The series can be described thus: Displacement of [3H]8-OH-DPAT from human 5HT1A receptor expressed in CHO cells at 1000 nM by liquid scintillation counting. Type of series: cell-based. Summed up:
as §4

For series [16], the target named is T5, 5-hydroxytryptamine receptor 3A (Cavia porcellus) (UniProt O70212).
T5 sequence (whole entry): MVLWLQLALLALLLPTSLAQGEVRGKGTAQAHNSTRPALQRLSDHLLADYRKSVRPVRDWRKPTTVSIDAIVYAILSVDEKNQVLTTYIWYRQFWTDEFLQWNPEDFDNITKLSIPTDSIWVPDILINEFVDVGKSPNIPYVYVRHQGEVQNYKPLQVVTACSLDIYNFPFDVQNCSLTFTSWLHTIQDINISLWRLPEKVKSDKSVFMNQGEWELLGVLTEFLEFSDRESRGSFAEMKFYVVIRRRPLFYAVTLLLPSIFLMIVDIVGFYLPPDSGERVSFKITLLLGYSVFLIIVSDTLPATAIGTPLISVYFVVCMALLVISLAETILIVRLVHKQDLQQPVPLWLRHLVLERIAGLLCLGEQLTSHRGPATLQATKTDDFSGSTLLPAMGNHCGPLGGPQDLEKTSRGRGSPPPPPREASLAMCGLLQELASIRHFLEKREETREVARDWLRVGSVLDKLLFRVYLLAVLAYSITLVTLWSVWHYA
The series can be described thus: Inhibition of 5HT3 receptor-mediated contraction of guinea pig ileum at 1 umol/L after 20 mins relative to control. Type of series: tissue-based. The gist of the method: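 Ileum strips in Tyrode solution at 37 °C, gassed 5% CO2/95% O2, isotonic contractions under 1 g load. After at least 3 stable contractions to 10 μM 2-methyl-5-HT, tissue exposed to compound or DMSO vehicle for 20 min, then 10 μM 2-methyl-5-HT re-added; contraction expressed as % inhibition of control.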

The test system of series [17] is Rattus norvegicus. Description: Reduction in wrap restraint stress-induced defecation in rat diarrhea-predominant irritable bowel syndrome model at 1 to 10 mg/kg, po administered 1 hr prior to induction of stress. It counts as functional, organism-based. Summed up: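 Lightly anesthetized rats had upper bodies wrapped with adhesive tape, then returned to observation cages; feces counted 1 h after wrapping. Compound or vehicle given orally 1 h before restraint; unwrapped animals as normal group. n = 8 per group, mean (SD); Wilcoxon and nonparametric Dunnett's tests.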

Structures are written as SMILES. Activity calls are given as the source filed them. The rule behind the calls is not given here.

Turning to `CC(=O)N1CCc2c(sc3nc(CCCCN4CCN(c5ccc6ccccc6n5)CC4)n(N)c(=O)c23)C1`, the values for the IC50 in series [1] and in [10] were 22.1 nM and less than 10 nM, respectively. Besides, in series [2], the Kp at 4 h is 0.355. In [3], the Kp at 8 h is 0.307. In addition, the concentration at 4 h turned out to be 55.8 nM in [4] and 19.5 nM in series [6]. The Kp at 2 h in series [5] stood at 0.294. The concentration at 8 h in series [7] came to 13.4 nM; in [11] it was 43.7 nM. Besides, the concentration at 2 h in series [8] was determined as 15.1 nM; in [9] it was 51 nM.

Turning to `Nn1c(=O)c2c(nc1[C@H]1CC[C@@H](N3CCN(c4ccc5ccccc5n4)CC3)CC1)CCCC2`, the inhibition in [12] stood at 19.6%; in series [13], 42.3%; in series [14] it was 87.3%; in [15] it was 91.5%.

Take `Cc1sc2nc(SCCCN3CCN(c4ccc5ccccc5n4)CC3)n(N)c(=O)c2c1C`: the IC50 was 48.4 nM in series [1] and 36.4 nM in series [10]. The compound also had an inhibition in [16] of 41.9%.

As to `Cc1[nH]cnc1CN1CCc2c(c3ccccc3n2C)C1=O`, the inhibition result in series [17] is “Active”.
